{
  "source": "ChEMBL document CHEMBL4376840",
  "about": "“Application of Fluorine- and Nitrogen-Walk Approaches: Defining the Structural and Functional Diversity of 2-Phenylindole Class of Cannabinoid 1 Receptor Positive Allosteric Modulators” (J Med Chem, 2020)",
  "key": {"Cannabinoid receptor 1 [1]": {"target": "T1, Cannabinoid receptor 1 (Homo sapiens, UniProt P21554)", "T1 sequence (P21554 whole entry)": "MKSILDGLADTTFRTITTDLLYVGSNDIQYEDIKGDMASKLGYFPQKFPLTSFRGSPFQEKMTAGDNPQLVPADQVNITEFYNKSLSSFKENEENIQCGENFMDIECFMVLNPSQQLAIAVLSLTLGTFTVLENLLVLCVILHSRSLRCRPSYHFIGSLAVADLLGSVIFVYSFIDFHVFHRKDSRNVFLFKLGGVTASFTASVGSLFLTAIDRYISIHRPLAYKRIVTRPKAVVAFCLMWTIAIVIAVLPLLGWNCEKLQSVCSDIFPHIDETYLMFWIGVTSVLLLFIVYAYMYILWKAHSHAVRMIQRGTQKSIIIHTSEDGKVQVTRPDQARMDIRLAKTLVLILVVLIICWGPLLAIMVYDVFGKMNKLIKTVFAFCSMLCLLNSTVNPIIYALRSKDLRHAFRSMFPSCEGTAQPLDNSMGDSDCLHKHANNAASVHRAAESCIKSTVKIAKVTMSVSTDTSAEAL", "assay": "Positive allosteric modulatory activity at human CB1R expressed in CHO-K1 cells assessed as increase in CP55940-induced beta-arrestin2 recruitment after 90 mins in presence of CP55940 at EC20 concentration by pathhunter beta-arrestin assay relative to control", "assay_type": "cell-based", "how_it_was_run": "(§1)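 Read-out was chemiluminescent β-arrestin2 recruitment, fit with a 4-parameter regression. n = 1–3 independent experiments in duplicate.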"}, "[2]": {"assay": "Toxicity in C57BL/6 mouse assessed as catalepsy at 0.1 to 10 mg/kg, ip after 5 mins by bar holding assay", "assay_type": "organism-based", "settings": "in vivo", "how_it_was_run": "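Male C57BL/6 mice were given 0.1 – 10 mg/kg compound or vehicle (1:1:18 ethanol:cremaphor:saline). Catalepsy was assessed at 5 min as % MPE with a 60 sec maximum. n = 5–6.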"}, "Cannabinoid receptor 1 [3]": {"target": "T1, Cannabinoid receptor 1", "assay": "Displacement of [3H]SR141716A from human CB1R receptor expressed in CHO cell membranes after 2 hrs by liquid scintillation spectrometry analysis"}, "Cannabinoid receptor 1 [4]": {"target": "T1, Cannabinoid receptor 1", "assay": "Allosteric agonist activity at human CB1R expressed in CHO-K1 cells assessed as increase in beta arrestin2 recruitment after 90 mins by pathhunter beta-arrestin assay relative to CP55940", "assay_type": "cell-based", "how_it_was_run": "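PathHunter CHO-K1 hCB1R cells (20,000/well) were held overnight in Opti-MEM with 1% FBS. Compound alone (0.10 nM – 10 μM) was given at 37°C for 90 min, then detection solution for 60 min at room temperature and chemiluminescence was read.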"}, "[5]": {"target": "Cannabinoid receptor 1 (Rattus norvegicus) (UniProt P20272)", "sequence (P20272 whole entry)": "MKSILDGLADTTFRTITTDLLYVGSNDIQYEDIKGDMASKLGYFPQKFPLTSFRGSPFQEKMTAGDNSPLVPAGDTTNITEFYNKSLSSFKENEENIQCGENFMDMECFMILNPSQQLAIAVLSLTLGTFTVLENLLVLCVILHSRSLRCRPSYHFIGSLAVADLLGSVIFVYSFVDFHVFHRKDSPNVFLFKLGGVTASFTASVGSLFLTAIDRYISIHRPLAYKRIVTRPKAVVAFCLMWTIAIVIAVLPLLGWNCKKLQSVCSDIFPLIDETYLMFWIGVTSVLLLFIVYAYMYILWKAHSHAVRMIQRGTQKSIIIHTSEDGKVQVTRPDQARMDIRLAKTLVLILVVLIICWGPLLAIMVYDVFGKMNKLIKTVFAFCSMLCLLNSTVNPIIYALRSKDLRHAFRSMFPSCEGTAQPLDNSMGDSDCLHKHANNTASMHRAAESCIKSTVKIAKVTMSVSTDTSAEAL", "assay": "(§2) Positive allosteric modulatory activity at N-terminal GFP-tagged rat CB1R receptor expressed in HEK293 cells assessed as increase in CP55940-induced inhibition of forskolin-induced cAMP accumulation by measuring Emax for cAMP accumulation at low concentration of CP55940 at 0.3 microM after 30 mins by TR-FRET assay relative to forskolin", "assay_type": "functional, cell-based"}, "Mus musculus [6]": {"system": "Mus musculus", "assay": "Antiallodynic activity against CFA-induced mechanical allodynia CD1 mouse model assessed as increase in ipsilateral paw withdrawal threshold at 30 mg/kg, ip by Von Frey test", "assay_type": "functional, organism-based", "settings": "TDE = time-dependent effect", "how_it_was_run": "(§3)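 Time course in the CFA model at 30 mg/kg i.p. Ipsilateral and contralateral mechanical paw withdrawal thresholds were followed from 30 min to 4 h post-injection in wild-type and CB1 knockout mice. Compared with vehicle by ANOVA and Bonferroni post hoc tests.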"}, "[7]": {"settings": "human, microsomes, 1 µM"}, "Cannabinoid receptor 1 [8]": {"target": "T1, Cannabinoid receptor 1", "assay": "Agonist activity at human CB1 receptor expressed in CHO cell membranes assessed as increase in G-protein coupling by measuring [35S]GTPgammaS binding after 90 mins in presence of [35S]GTPgammaS by liquid scintillation analysis", "assay_type": "functional", "how_it_was_run": "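[35S]GTPγS binding to G protein in membranes from CHO cells stably expressing human CB1R, with test compound given alone. Data fit to a variable-slope 4-parameter nonlinear regression. n = 4–6 independent experiments in duplicate.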"}, "[9]": {"target": "Cannabinoid receptor 1 (Rattus norvegicus) (UniProt P20272)", "assay": "Positive allosteric modulatory activity at N-terminal GFP-tagged rat CB1R receptor expressed in HEK293 cells assessed as leftward shift in CP55940 dependent concentration response curve for inhibition of forskolin-induced cAMP accumulation after 30 mins by TR-FRET assay", "assay_type": "functional, cell-based"}, "Cannabinoid receptor 1 [10]": {"target": "T1, Cannabinoid receptor 1", "assay": "Allosteric agonist activity at human CB1R expressed in CHO-K1 cells assessed as inhibition of forskolin-induced cAMP accumulation after 90 mins by hit-hunter cAMP assay", "assay_type": "functional, cell-based", "how_it_was_run": "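HitHunter CHO-K1 hCB1R cells (20,000/well) were held overnight in Opti-MEM with 1% FBS. They were then co-treated at 37°C with 10 μM forskolin plus compound alone (0.10 nM – 10 μM) for 90 min. Chemiluminescent cAMP detection followed (two 60-min room-temperature steps). Data as % forskolin, variable-slope 4-parameter fit; Emin is the lower plateau. n ≥ 6, triplicate.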"}, "Cannabinoid receptor 1 [11]": {"target": "T1, Cannabinoid receptor 1", "assay": "Positive allosteric modulatory activity at human CB1R expressed in CHO-K1 cells assessed as increase in CP55940-induced inhibition of forskolin-stimulated cAMP production after 30 mins in presence of CP55940 at EC20 concentration by hit-hunter cAMP assay relative to control", "assay_type": "functional, cell-based", "how_it_was_run": "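Read-out was chemiluminescent cAMP detection, fit with a variable-slope 4-parameter regression. n = 1–3 independent experiments in duplicate.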"}, "Mus musculus [12]": {"system": "Mus musculus", "assay": "Antiallodynic activity against CFA-induced mechanical allodynia CD1 mouse model assessed as effect on ipsilateral paw withdrawal threshold at 0.3 mg/kg, ip measured every 3 hrs for 2 days post treatment by Von Frey test", "assay_type": "functional, organism-based", "how_it_was_run": "(§4)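 Mice received CFA injection into one paw. Mechanical paw withdrawal thresholds were measured in the injected (ipsilateral) and contralateral paws after i.p. compound at 0.1, 0.3, 1, 3, 10 or 30 mg/kg, compared with vehicle-treated groups at the same times.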"}, "[13]": {"target": "Cannabinoid receptor 1 (Rattus norvegicus) (UniProt P20272)", "assay": "Allosteric agonist activity at N-terminal GFP-tagged rat CB1R expressed in HEK293 cells assessed as inhibition of forskolin-induced cAMP production by measuring cAMP accumulation at minimal level at higher concentrations after 30 min by TR-FRET assay relative to forskolin", "assay_type": "functional, cell-based", "how_it_was_run": "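HEK293 cells stably expressing N-terminal GFP-tagged rat CB1R were trypsin-EDTA dissociated and resuspended in HBSS with 0.1% BSA and 0.5mM IBMX at 500 cells/well. Cells got 5μM forskolin plus compound (1 pM – 10 μM) alone for 30 min. 4-parameter fit; Emin is the lower plateau. n ≥ 3, triplicate.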"}, "Cannabinoid receptor 1 [14]": {"target": "T1, Cannabinoid receptor 1", "assay": "Positive allosteric modulatory activity at human CB1R expressed in CHO-K1 cells assessed as increase in CP55940-induced beta-arrestin2 recruitment after 90 mins in presence of CP55940 at EC20 concentration by pathhunter beta-arrestin assay", "assay_type": "cell-based", "how_it_was_run": "as §1"}, "Mus musculus [15]": {"system": "Mus musculus", "assay": "Antiallodynic activity against CFA-induced mechanical allodynia CD1 mouse model assessed as increase in ipsilateral paw withdrawal threshold at 30 mg/kg, ip after […] post treatment by Von Frey test", "assay_type": "functional, organism-based"}, "Mus musculus [16]": {"system": "Mus musculus", "assay": "Antiallodynic activity against CFA-induced mechanical allodynia CD1 mouse model assessed as increase in ipsilateral paw withdrawal threshold at 3 to 30 mg/kg, ip measured every 3 hrs for 2 days post treatment by Von Frey test", "assay_type": "functional, organism-based", "how_it_was_run": "as §4"}, "Mus musculus [17]": {"system": "Mus musculus", "assay": "Antinociceptive activity in C57BL/6 mouse at 3 to 10 mg/kg, ip after 20 mins post treatment by warm water tail-flick assay", "assay_type": "functional, organism-based"}, "[18]": {"target": "Cannabinoid receptor 1 (Rattus norvegicus) (UniProt P20272)", "assay": "as §2, with “concentrations” for “concentration”, “0.03” for “0.3”", "assay_type": "functional, cell-based"}, "Cannabinoid receptor 1 [19]": {"target": "T1, Cannabinoid receptor 1", "assay": "Positive allosteric modulation activity at human CB1 receptor expressed in CHO cell membranes assessed as increase in [3H]CP55940 binding at 1 uM measured after 90 mins in presence of [35S]GTPgammaS by liquid scintillation analysis", "assay_type": "functional"}, "Mus musculus [20]": {"system": "Mus musculus", "assay": "Antiallodynic activity against CFA-induced mechanical allodynia CD1 mouse model assessed as increase in ipsilateral paw withdrawal threshold at 30 mg/kg, ip after 30 mins post treatment by Von Frey test", "assay_type": "functional, organism-based", "how_it_was_run": "as §3"}, "[21]": {"settings": "rat, microsomes, 1 µM"}},
  "note": "Active and inactive are the calls of the source.",
  "data": [
    {"molecule": "O=[N+]([O-])CC(c1ccccc1F)c1c(-c2cccc(F)c2)[nH]c2c(F)cccc12", "note": "(stereo unspecified)", "values": [
      {"measurement": "Emax", "setting": "Cannabinoid receptor 1 [1]", "value": 82, "unit": "%"},
      {"measurement": "Activity", "setting": "[2]", "value": "Non-Toxic"},
      {"measurement": "Ki", "setting": "Cannabinoid receptor 1 [3]", "value": 0.0052, "unit": "µM"},
      {"measurement": "Emax", "setting": "Cannabinoid receptor 1 [4]", "value": 25, "unit": "%"},
      {"measurement": "Emax", "setting": "[5]", "value": 33, "unit": "%"},
      {"measurement": "Activity", "setting": "Mus musculus [6]", "value": "Tde"},
      {"measurement": "CLH", "setting": "[7]", "value": 44.4, "unit": "µL/min"},
      {"measurement": "EC50", "setting": "Cannabinoid receptor 1 [8]", "value": 0.033, "unit": "µM"},
      {"measurement": "Activity", "setting": "[9]", "value": "Dose-dependent effect"},
      {"measurement": "EC50", "setting": "Cannabinoid receptor 1 [10]", "value": 0.0039, "unit": "µM"},
      {"measurement": "Emax", "setting": "Cannabinoid receptor 1 [11]", "value": 93, "unit": "%"},
      {"measurement": "Activity", "setting": "Mus musculus [12]", "value": "inactive"},
      {"measurement": "Emin", "setting": "[13]", "value": 30, "unit": "%"},
      {"measurement": "EC50", "setting": "Cannabinoid receptor 1 [14]", "value": 0.51, "unit": "µM"},
      {"measurement": "Activity", "setting": "Mus musculus [15]", "value": "Active"},
      {"measurement": "Activity", "setting": "Mus musculus [16]", "value": "Active"},
      {"measurement": "Activity", "setting": "Mus musculus [17]", "value": "Active"},
      {"measurement": "Emax", "setting": "[18]", "value": 63, "unit": "%"},
      {"measurement": "Activity", "setting": "Cannabinoid receptor 1 [19]", "value": "Active"},
      {"measurement": "Activity", "setting": "Mus musculus [20]", "value": "Active"}
    ]},
    {"molecule": "O=[N+]([O-])CC(c1ccccc1F)c1c(-c2cccc(F)c2)[nH]c2cc(F)ccc12", "note": "(stereo unspecified)", "values": [
      {"measurement": "Emax", "setting": "Cannabinoid receptor 1 [1]", "value": 71, "unit": "%"},
      {"measurement": "Activity", "setting": "[2]", "value": "Non-Toxic"},
      {"measurement": "Ki", "setting": "Cannabinoid receptor 1 [3]", "value": 0.0048, "unit": "µM"},
      {"measurement": "Emax", "setting": "Cannabinoid receptor 1 [4]", "value": 34, "unit": "%"},
      {"measurement": "Emax", "setting": "[5]", "value": 32, "unit": "%"},
      {"measurement": "Activity", "setting": "Mus musculus [6]", "value": "Tde"},
      {"measurement": "CLH", "setting": "[7]", "value": 44.9, "unit": "µL/min"},
      {"measurement": "EC50", "setting": "Cannabinoid receptor 1 [8]", "value": 0.047, "unit": "µM"},
      {"measurement": "CLH", "setting": "[21]", "value": 248, "unit": "µL/min"},
      {"measurement": "Activity", "setting": "[9]", "value": "Dose-dependent effect"},
      {"measurement": "EC50", "setting": "Cannabinoid receptor 1 [10]", "value": 0.0043, "unit": "µM"},
      {"measurement": "Emax", "setting": "Cannabinoid receptor 1 [11]", "value": 93, "unit": "%"},
      {"measurement": "Activity", "setting": "Mus musculus [12]", "value": "inactive"},
      {"measurement": "Emin", "setting": "[13]", "value": 32, "unit": "%"},
      {"measurement": "EC50", "setting": "Cannabinoid receptor 1 [14]", "value": 0.75, "unit": "µM"},
      {"measurement": "Activity", "setting": "Mus musculus [15]", "value": "Active"},
      {"measurement": "Activity", "setting": "Mus musculus [16]", "value": "Active"},
      {"measurement": "Activity", "setting": "Mus musculus [17]", "value": "Active"},
      {"measurement": "Emax", "setting": "[18]", "value": 58, "unit": "%"},
      {"measurement": "Activity", "setting": "Cannabinoid receptor 1 [19]", "value": "Active"},
      {"measurement": "Activity", "setting": "Mus musculus [20]", "value": "Active"}
    ]}
  ]
}
